The results in this text go back to ChEMBL document CHEMBL4321849, “Biphenyl Acid Derivatives as APJ Receptor Agonists” (J Med Chem, 2019).

Structures are written as SMILES. Values after ≈ are worked out from the molar mass of the structure shown. Active and inactive are the calls of the source. No cut-off for these calls is given here.

The target of data set [1] is T1, Apelin receptor (Homo sapiens, UniProt P35414).
T1 sequence (P35414 whole entry): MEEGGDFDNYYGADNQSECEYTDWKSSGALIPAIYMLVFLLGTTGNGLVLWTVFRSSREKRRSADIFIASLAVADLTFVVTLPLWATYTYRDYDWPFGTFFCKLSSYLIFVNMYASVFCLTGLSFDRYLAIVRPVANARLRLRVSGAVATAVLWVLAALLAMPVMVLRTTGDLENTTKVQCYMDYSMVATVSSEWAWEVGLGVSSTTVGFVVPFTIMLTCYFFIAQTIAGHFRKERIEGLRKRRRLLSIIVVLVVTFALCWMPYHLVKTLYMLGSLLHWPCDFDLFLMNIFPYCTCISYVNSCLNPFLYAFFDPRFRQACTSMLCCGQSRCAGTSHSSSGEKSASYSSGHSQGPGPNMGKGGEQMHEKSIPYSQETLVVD
Kind of data set: Agonist activity at human APJ-R expressed in HEK293 cells assessed as inhibition of forskolin- stimulated cAMP accumulation incubated for 30 mins by HTRF assay. Type of data set: functional, cell-based.

The target of data set [2] is T2, Apelin receptor (Rattus norvegicus, UniProt Q9JHG3).
T2 sequence (Q9JHG3 whole entry): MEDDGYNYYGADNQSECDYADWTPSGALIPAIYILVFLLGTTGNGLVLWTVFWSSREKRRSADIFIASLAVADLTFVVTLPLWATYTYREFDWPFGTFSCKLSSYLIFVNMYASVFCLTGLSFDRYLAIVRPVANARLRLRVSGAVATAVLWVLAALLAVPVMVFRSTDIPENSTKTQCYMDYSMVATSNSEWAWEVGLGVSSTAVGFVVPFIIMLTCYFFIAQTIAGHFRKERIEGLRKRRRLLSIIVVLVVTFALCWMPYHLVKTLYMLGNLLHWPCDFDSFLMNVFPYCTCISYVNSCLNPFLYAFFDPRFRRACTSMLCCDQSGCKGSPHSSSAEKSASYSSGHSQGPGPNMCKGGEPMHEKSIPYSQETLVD
Kind of data set: Agonist activity at rat APJ-R expressed in HEK293 cells assessed as inhibition of forskolin- stimulated cAMP accumulation incubated for 30 mins by HTRF assay. Type of data set: functional, cell-based.

Data set [3] can be described thus: Solubility in pH 7.4 buffer using amorphous form. It is filed as physicochemical.
In data set [4] the target is T3, Apelin receptor (Homo sapiens) (UniProt P35414).
T3 sequence (whole entry): T1 sequence (P35414 whole entry)
Kind of data set: Displacement of [125I]-apelin-13 from human APJ-R expressed in HEK293 cell membranes incubated for 1 hr by radioligand binding assay. In short, it runs like this: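 Membranes from HEK293 cells expressing human APJ-R (1 μg) were incubated with increasing test concentrations and 0.1 nM [125I]-(Pyr1)apelin-13. Buffer was 25 mM HEPES, 10 mM MgCl2, 2 mM EGTA and 0.1% BSA, pH 7.2. Incubation ran 1 h at room temperature. Bound ligand was separated on 0.3% polyethyleneimine-soaked GF/B filters.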

For data set [5], the system named is Rattus norvegicus. Kind of data set: Acute hemodynamic effect in isoflurane-anesthetized Sprague-Dawley rat assessed as increase in cardiac output at 10 to 1000 ug/min/kg, iv infused into jugular vein for 15 mins with continuous monitoring of hemodynamics followed by monitoring for additional 15 mins after terminating infusion by pressure-volume loop analysis relative to control. It is filed as functional, organism-based. In short, it runs like this:
(§1)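 Male SD rats under isoflurane, instrumented with a Millar PV-loop catheter in the LV and a pressure catheter in the abdominal aorta. After a stable baseline, test agent or N,N-dimethylacetamide vehicle (100 μL/kg/min) infused into the jugular vein for 15 min. Hemodynamics were monitored continuously during infusion and for 15 min after it stopped. n = 7–8 per dose, vehicle n = 10.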

Data set [6] concerns Rattus norvegicus. Kind of data set: Acute hemodynamic effect in isoflurane-anesthetized Sprague-Dawley rat assessed as increase in cardiac output at 6 ug/min/kg, iv infused into jugular vein for 15 mins with continuous monitoring of hemodynamics followed by monitoring for additional 15 mins after terminating infusion by pressure-volume loop analysis relative to control. Type of data set: functional, organism-based. An outline of the steps:
as §1

A short description of data set [7]: Toxicity in isoflurane-anesthetized Sprague-Dawley rat assessed as effect on blood pressure by measuring transient blood pressure drop at 6 ug/min/kg, iv infused into jugular vein for 15 mins with continuous monitoring of hemodynamics followed by monitoring for additional 15 mins after terminating infusion by pressure-volume loop analysis relative to control. It is filed as organism-based. Particulars: in vivo, 0.25 h. In short, it runs like this:
as §1

A short description of data set [8]: Toxicity in isoflurane-anesthetized Sprague-Dawley rat assessed as effect on heart rate at 6 ug/min/kg, iv infused into jugular vein for 15 mins with continuous monitoring of hemodynamics followed by monitoring for additional 15 mins after terminating infusion by pressure-volume loop analysis relative to control. Particulars: in vivo, 0.25 h. Type of data set: organism-based. In short, it runs like this: as §1

Data set [9] concerns Rattus norvegicus. Kind of data set: Acute hemodynamic effect in isoflurane-anesthetized Sprague-Dawley rat assessed as increase in cardiac output at 100 ug/min/kg, iv infused into jugular vein for 15 mins with continuous monitoring of hemodynamics followed by monitoring for additional 15 mins after terminating infusion by pressure-volume loop analysis relative to control. Type of data set: functional. An outline of the steps: as §1

The nature of data set [10]: Toxicity in isoflurane-anesthetized Sprague-Dawley rat assessed as effect on blood pressure by measuring transient blood pressure drop at 100 ug/min/kg, iv infused into jugular vein for 15 mins with continuous monitoring of hemodynamics followed by monitoring for additional 15 mins after terminating infusion by pressure-volume loop analysis relative to control. Particulars: in vivo, 0.25 h. Type of data set: organism-based. In short, it runs like this: as §1

Data set [11] is described as follows: Toxicity in isoflurane-anesthetized Sprague-Dawley rat assessed as effect on heart rate at 100 ug/min/kg, iv infused into jugular vein for 15 mins with continuous monitoring of hemodynamics followed by monitoring for additional 15 mins after terminating infusion by pressure-volume loop analysis relative to control. It is filed as organism-based. Particulars: in vivo, 0.25 h. An outline of the steps: as §1

A short description of data set [12]: Toxicity in isoflurane-anesthetized Sprague-Dawley rat assessed as effect on heart rate at 10 to 1000 ug/min/kg, iv infused into jugular vein for 15 mins with continuous monitoring of hemodynamics followed by monitoring for additional 15 mins after terminating infusion by pressure-volume loop analysis relative to control. It is filed as organism-based. Particulars: in vivo, 0.25 h. An outline of the steps: as §1

Data set [13] in a line: Plasma concentration in Sprague-Dawley rat at 10 ug/min/kg, iv infused into jugular vein for 15 mins. It is filed as ADME, organism-based. In short, it runs like this: (§2)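 Rats separate from the hemodynamic groups received the same 15 min jugular infusions (n = 3/dose). Plasma concentration (μM) was measured at the end of the 15 min infusion. Washout samples were also taken after stopping the 10 and 1000 μg/kg/min infusions.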

The nature of data set [14]: Plasma concentration in Sprague-Dawley rat at 100 ug/min/kg, iv infused into jugular vein for 15 mins. Type of data set: ADME, organism-based. An outline of the steps: as §2
Data set [15] in a line: Plasma concentration in Sprague-Dawley rat at 1000 ug/min/kg, iv infused into jugular vein for 15 mins. Type of data set: ADME, organism-based. An outline of the steps: as §2

Take `COc1ccc(NC(=O)c2ccc(Cl)cc2-c2ccc(C(=O)Nc3ccc4c(c3)CCC4)cc2C(=O)O)cc1F`: the half-maximal effective concentration (EC50) in data set [1] came to 29 nM. Still for that read-out and setting: next, `CCC[C@@H](NC(=O)c1ccc(-c2c(C)cccc2-c2nc3ccccc3[nH]2)c(C(=O)O)c1)c1ccccc1`: 0.18 nM; `CCC[C@@H](NC(=O)c1ccc(-c2cc(Cl)ccc2-c2nc3ccccc3[nH]2)c(C(=O)O)c1)c1ccccc1`: 1.4 nM; `CCC[C@@H](NC(=O)c1ccc(-c2cc(C)ccc2-c2nc3ccccc3[nH]2)c(C(=O)O)c1)c1ccccc1`: 1.5 nM.

Regarding `CCC[C@@H](NC(=O)c1ccc(-c2cc(Cl)ccc2C(=O)Nc2ccc(OC)c(F)c2)c(C(=O)O)c1)c1ccccc1`, the concentration giving a half-maximal response (EC50) in data set [1] worked out at 0.33 nM.

Consider `CCC[C@@H](NC(=O)c1ccc(-c2c(Cl)cccc2-c2nc3ccccc3[nH]2)c(C(=O)O)c1)c1ccccc1` (stereo in doubt; 15b), for which the 50% effective concentration (EC50) in data set [1] came out at 22 nM; in [2] it was 43 nM.

As to `CCC[C@@H](NC(=O)c1ccc(-c2cc(Cl)ccc2-c2nc3cccc(C)c3[nH]2)c(C(=O)O)c1)c1ccccc1`, the EC50 in data set [1] was determined as 51 nM.

Turning to `CCC[C@@H](NC(=O)c1ccc(-c2ccc(Cl)cc2-c2nc3ccccc3[nH]2)c(C(=O)O)c1)c1ccccc1`, the EC50 in data set [1] turned out to be 9 nM. On the same count and under the same terms, next, `CCC[C@@H](NC(=O)c1ccc(-c2c(F)cccc2-c2nc3ccccc3[nH]2)c(C(=O)O)c1)c1ccccc1`: 0.51 nM. `CCC[C@@H](NC(=O)c1ccc(-c2c(Cl)cccc2-c2nc3cc(OC)ccc3[nH]2)c(C(=O)O)c1)c1ccccc1`: the concentration giving a half-maximal response (EC50) came to 0.062 nM in [1] and 0.12 nM in [2]. Moreover, in data set [3], the concentration in solution (solubility) came to 0.18 mg/mL (≈ 325 µM). As for `CCC[C@@H](NC(=O)c1ccc(-c2cc(OC)ccc2-c2nc3ccccc3[nH]2)c(C(=O)O)c1)c1ccccc1`, the 50% effective concentration (EC50) in data set [1] came out at 5.7 nM. As for `CCC[C@@H](NC(=O)c1ccc(-c2c(Cl)cccc2-c2nc3ccccc3[nH]2)c(C(=O)O)c1)c1ccccc1` (stereo in doubt; 15a) [listing 1 of 2 here], the inhibition result in data set [4] is “Active”. For the same compound, the Activity entry in data set [5] is “Dose-dependent effect”. With `CSCC[C@H](NC(=O)[C@@H]1CCCN1C(=O)CNC(=O)[C@H](CCCCN)NC(=O)[C@H](Cc1cnc[nH]1)NC(=O)[C@H](CO)NC(=O)[C@H](CC(C)C)NC(=O)[C@H](CCCNC(=N)N)NC(=O)[C@@H]1CCCN1C(=O)[C@H](CCCNC(=N)N)NC(=O)[C@@H]1CCC(=O)N1)C(=O)N1CCC[C@H]1C(=O)N[C@@H](Cc1ccccc1)C(=O)O`, the result in data set [6] was Active. Besides, the Activity result in data set [7] and in data set [8] was “Non-Toxic” each time. For the compound `CCC[C@@H](NC(=O)c1ccc(-c2cc(Cl)ccc2-c2nc3cc(Cl)ccc3[nH]2)c(C(=O)O)c1)c1ccccc1`, the concentration giving a half-maximal response (EC50) in [1] was found to be 0.31 nM. Turning to `CCC[C@@H](NC(=O)c1ccc(-c2cc(Cl)ccc2-c2nc3cc(OC)ccc3[nH]2)c(C(=O)O)c1)c1ccccc1`, the EC50 in data set [1] came out at 0.083 nM.

As for `CCC[C@@H](NC(=O)c1ccc(-c2cc(Cl)ccc2-c2ncc(-c3ccccc3)[nH]2)c(C(=O)O)c1)c1ccccc1`, the EC50 in data set [1] stood at 7.4 nM. For `CCC[C@@H](NC(=O)c1ccc(-c2cc(Cl)ccc2-c2nc3cc(C)ccc3[nH]2)c(C(=O)O)c1)c1ccccc1`, the concentration for a half-maximal effect (EC50) in data set [1] came to 0.6 nM.

On to `COC[C@H](NC(=O)c1ccc(-c2cc(Cl)ccc2C(=O)Nc2ccc(OC)c(F)c2)c(C(=O)O)c1)c1ccccc1`, for which the concentration for a half-maximal effect (EC50) in data set [1] was 2.7 nM. Same read-out and setting: next, `CCC[C@@H](NC(=O)c1ccc(-c2cccc(Cl)c2-c2nc3ccccc3[nH]2)c(C(=O)O)c1)c1ccccc1`: 2100 nM; `CCC[C@@H](NC(=O)c1ccc(-c2ccccc2-c2nc3ccccc3[nH]2)c(C(=O)O)c1)c1ccccc1`: 5.7 nM. Still for that read-out and setting: the figure for `COc1ccc(NC(=O)c2ccc(Cl)cc2-c2ccc(C(=O)N[C@H](CO)c3ccccc3)cc2C(=O)O)cc1F` is 59 nM. Still for that read-out and setting: next, `CCC[C@@H](NC(=O)c1ccc(-c2c(Cl)cccc2-c2nc3ccccc3[nH]2)c(C(=O)O)c1)c1ccccc1` (stereo in doubt; 12f): 0.2 nM; `CCC[C@@H](NC(=O)c1ccc(-c2cc(Cl)ccc2-c2nc3ccccc3o2)c(C(=O)O)c1)c1ccccc1`: 4900 nM. For `CCC[C@@H](NC(=O)c1ccc(-c2c(Cl)cccc2-c2nc3ccccc3[nH]2)c(C(=O)O)c1)c1ccccc1` (stereo in doubt; 15a) [listing 2 of 2 here], the EC50 in [1] was found to be 0.093 nM; in data set [2] it was 0.12 nM. In [3], this compound displayed a solubility of 0.66 mg/mL (≈ 1260 µM). Besides, the Activity is reported as 10% in data set [9], less than 5% in data set [10], “Non-Toxic” in [11] and “Non-Toxic” in data set [12]. In addition, the values for the concentration at 0.25 h in data set [13], in data set [14] and in [15] were 0.44 µM, 4.4 µM and 82 µM, respectively.

Turning to `CCC[C@@H](NC(=O)c1ccc(-c2cc(Cl)ccc2-c2nc3ccncc3[nH]2)c(C(=O)O)c1)c1ccccc1`, the EC50 in data set [1] amounted to 19 nM. Same read-out and setting: the figure for `COC[C@@H](NC(=O)c1ccc(-c2cc(Cl)ccc2C(=O)Nc2ccc(OC)c(F)c2)c(C(=O)O)c1)c1ccccc1` is 0.19 nM.
